Measured values reported in ChEMBL document CHEMBL4823332, “Discovery and Development of Cyclic Peptide Inhibitors of CIB1” (ACS Med Chem Lett, 2021).
pIC50, pKd: −log10 of the molar value. Activity calls are given as the source filed them. The rule behind the calls is not given here. Starred links: 1 amine or outer side, 2 acyl side, 3 side chain; linkers in the order of their positions; H or OH if unused. Positions of bridges follow the written chain, without caps; N, C: chain ends. Residues, ends and D or L forms follow the SMILES beside them. *: point of attachment. NH(CH2CH2O)2(CH2)6Cl = ClCCCCCCOCCOCCN*; Suc = O=C(CCC(=O)[*:2])[*:1]

Assays:
[1] = biological target: T1, Calcium and integrin-binding protein 1 (Homo sapiens, UniProt Q99828); experiment: Binding affinity to full length CIB1 (unknown origin) at 300 uM by isothermal titration calorimetry
T1 sequence (Q99828 whole entry): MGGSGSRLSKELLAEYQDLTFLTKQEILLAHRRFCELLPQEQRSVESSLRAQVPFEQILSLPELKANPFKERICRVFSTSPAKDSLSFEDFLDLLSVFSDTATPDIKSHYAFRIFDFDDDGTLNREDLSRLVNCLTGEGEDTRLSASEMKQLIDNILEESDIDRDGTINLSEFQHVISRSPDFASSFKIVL

MDA-MB-468 = experiment: Cytotoxicity against human MDA-MB-468 cells assessed as cell death at 30 uM incubated for 24 hrs by trypan blue assay; assay type: functional
[2] = biological target: T2, Calcium and integrin-binding protein 1 (Homo sapiens) (UniProt Q99828); experiment: Inhibition of CIB1 in human MDA-MB-231 cells assessed as reduction in CIB1 level after 6 hrs by Western blotting analysis; assay type: cell-based
T2 sequence (whole entry): T1 sequence (Q99828 whole entry)
Procedure, shortened: (§1)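 Cells were treated with peptide for 6 h and for 24 h alongside a DMSO vehicle control. Lysates were then immunoblotted for phospho-AKT, phospho-ERK and CIB1, and the levels were compared with the DMSO-treated cells.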

[3] = biological target: T2, Calcium and integrin-binding protein 1 (Homo sapiens); experiment: Inhibition of CIB1 in human MDA-MB-468 cells assessed as reduction in AKT activity after 6 to 24 hrs by Western blotting analysis; assay type: cell-based; conditions: time 6-24 hrs; procedure, shortened: as §1
[4] = biological target: T2, Calcium and integrin-binding protein 1 (Homo sapiens); experiment: Inhibition of CIB1 in human MDA-MB-468 cells assessed as reduction in ERK activity after 6 to 24 hrs by Western blotting analysis; assay type: cell-based; conditions: time 6-24 hrs; procedure, shortened: as §1
[5] = biological target: T1, Calcium and integrin-binding protein 1; experiment: Displacement of Alexa Fluor 647 labelled UNC10245092 peptide from CIB1 (unknown origin) preincubated for 20 mins followed by Alexa-CIB1 phage peptide addition and measured after 20 to 30 mins by TR-FRET assay
[6] = biological target: T2, Calcium and integrin-binding protein 1 (Homo sapiens); experiment: Inhibition of CIB1 in human MDA-MB-231 cells assessed as reduction in ERK activity after 6 to 24 hrs by Western blotting analysis; assay type: cell-based; conditions: time 6-24 hrs; procedure, shortened: as §1
[7] = biological target: T2, Calcium and integrin-binding protein 1 (Homo sapiens); experiment: Inhibition of CIB1 in human MDA-MB-231 cells assessed as reduction in AKT activity after 6 to 24 hrs by Western blotting analysis; assay type: cell-based; conditions: time 6-24 hrs; procedure, shortened: as §1
[8] = biological target: T2, Calcium and integrin-binding protein 1 (Homo sapiens); experiment: Inhibition of CIB1 in human MDA-MB-468 cells assessed as reduction in CIB1 level after 6 hrs by Western blotting analysis; assay type: cell-based; procedure, shortened: as §1
[9] = Cytotoxicity against human MDA-MB-231 cells assessed as cell death at 30 uM incubated for 24 hrs by trypan blue assay; assay type: cell-based; conditions: mda-mb-231, 24 h
[10] = Stability in human MDA-MB-468 cell lysates assessed as compound remaining at 150 uM after 24 hrs by LCMS method; assay type: ADME, subcellular; conditions: read-out: Stabilty
Procedure, shortened: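 Peptides were incubated in MDA-MB-468 cell lysates at 37 °C.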

[11] = biological target: T2, Calcium and integrin-binding protein 1 (Homo sapiens); experiment: Inhibition of CIB1 in human MDA-MB-468 cells assessed as reduction in pAKT level after 6 to 24 hrs by Western blotting analysis; assay type: cell-based; conditions: time 6-24 hrs; procedure, shortened: as §1
[12] = biological target: T2, Calcium and integrin-binding protein 1 (Homo sapiens); experiment: Inhibition of CIB1 in human MDA-MB-231 cells assessed as reduction in pAKT level after 6 to 24 hrs by Western blotting analysis; assay type: cell-based; conditions: time 6-24 hrs; procedure, shortened: as §1
[13] = biological target: T2, Calcium and integrin-binding protein 1 (Homo sapiens); experiment: Inhibition of CIB1 in human MDA-MB-468 cells assessed as reduction in pERK level after 6 to 24 hrs by Western blotting analysis; assay type: cell-based; conditions: time 6-24 hrs; procedure, shortened: as §1
[14] = biological target: T2, Calcium and integrin-binding protein 1 (Homo sapiens); experiment: Inhibition of CIB1 in human MDA-MB-231 cells assessed as reduction in pERK level after 6 to 24 hrs by Western blotting analysis; assay type: cell-based; conditions: time 6-24 hrs; procedure, shortened: as §1

Compound	pKd [1]	Activity (MDA-MB-468)	inhibition [2]	inhibition [3]	inhibition [4]	pIC50 [5]	inhibition [6]	inhibition [7]	inhibition [8]	Activity [9]	remaining at 24 h, 150 µM [10]	inhibition [11]	inhibition [12]	inhibition [13]	inhibition [14]
CC[C@H](C)[C@@H]1NC(=O)[C@H](CC(C)C)NC(=O)[C@H](Cc2c[nH]c3ccccc23)NC(=O)[C@H](Cc2ccc(O)cc2)NC(=O)[C@@H]2CCCN2C(=O)[C@H](CCC(N)=O)NC(=O)[C@H](CCCCN)NC(=O)[C@H](Cc2ccc(O)cc2)NC(=O)CSC[C@@H](C(N)=O)NC(=O)[C@H](Cc2c[nH]c3ccccc23)NC(=O)[C@H](CC(N)=O)NC1=O ({CH2CO}-YKQPYWLINWC-NH2; thioether N-11)	8.22	2.7%	inactive	inactive	inactive	7.92	inactive	inactive	inactive	2%	48.6%				
CSCC[C@H](NC(=O)[C@H](C)NC(=O)CNC(=O)[C@H](Cc1ccc(O)cc1)NC(=O)[C@H](Cc1c[nH]c2ccccc12)NC(=O)[C@H](Cc1ccccc1)NC(=O)[C@H](CO)NC(=O)CNC(=O)CNC(=O)[C@H](CC(=O)O)NC(=O)[C@H](CCC(=O)O)NC(=O)CCC(=O)NCCOCCOCCCCCCCl)C(=O)N[C@@H](CCCCN)C(=O)N[C@@H](C)C(=O)N[C@@H](CC(C)C)C(=O)N[C@@H](Cc1ccc(O)cc1)C(=O)NCC(N)=O ({NH(CH2CH2O)2(CH2)6Cl-Suc}-EDGGSFWYGAMKALYG-NH2)	7.53	1.7%				7.34				9.5%					
CSCC[C@H](NC(=O)[C@H](C)NC(=O)CNC(=O)[C@H](Cc1ccc(O)cc1)NC(=O)[C@H](Cc1c[nH]c2ccccc12)NC(=O)[C@H](Cc1ccccc1)NC(=O)[C@H](CO)NC(=O)CNC(=O)CNC(=O)[C@H](CC(=O)O)NC(=O)[C@H](CCC(=O)O)NC(=O)[C@H](CCC(N)=O)NC(=O)[C@@H]1CCCN1C(=O)[C@H](CCCNC(=N)N)NC(=O)[C@H](CCCNC(=N)N)NC(=O)[C@H](CCCNC(=N)N)NC(=O)[C@H](CCC(N)=O)NC(=O)[C@H](CCCNC(=N)N)NC(=O)[C@H](CCCNC(=N)N)NC(=O)[C@H](CCCCN)NC(=O)[C@H](CCCCN)NC(=O)[C@H](CCCNC(=N)N)NC(=O)CNC(=O)CCC(=O)NCCOCCOCCCCCCCl)C(=O)N[C@@H](CCCCN)C(=O)N[C@@H](C)C(=O)N[C@@H](CC(C)C)C(=O)N[C@@H](Cc1ccc(O)cc1)C(=O)NCC(N)=O ({NH(CH2CH2O)2(CH2)6Cl-Suc}-GRKKRRQRRRPQEDGGSFWYGAMKALYG-NH2)		57.1%	Active			6.82			Active	9.6%	0%	Active	Active	Active	Active
